The values below come from ChEMBL document CHEMBL2021777 (J Med Chem, 2012).

Activity calls are given as the source filed them. The rule behind the calls is not given here.

For orientation: inhibition means the change of the read-out against control, counted positive when it falls. What is called Ki is the dissociation constant of the complex between target and ligand, obtained from inhibition or displacement. The term Cmax denotes the highest concentration seen after dosing. By Tmax is commonly meant the time from dosing to the highest level.

Data set [1] concerns the target Alpha-1D adrenergic receptor (Homo sapiens) (UniProt P25100). As to the kind of experiment: Inhibition of alpha1D adrenergic receptor at 10 uM by radioligand displacement assay. (Loss of bound radioactivity is the signal in a displacement assay; it reports binding, not function.)
Data set [2] concerns Plasma. As to the kind of experiment: Half life in CD1 mouse plasma at 5 mg/kg, po. The data set is classed as ADME, organism-based. More on the design: dose 5 mg/kg, route oral. The settings on record: in vivo. A digest of the protocol: (§1)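 Male CD-1 mice given a single oral gavage dose of 5 mg/kg; plasma and brain concentrations measured over time to derive half-lives, Cmax and Tmax.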

Data set [3] is described as follows: Displacement of [3H]PK11195 from PBR at 10 uM.
Data set [4] concerns the target Cannabinoid receptor 1 (Homo sapiens) (UniProt P21554). As to the kind of experiment: Displacement of [3H]CP55940 from CB1 receptor at 10 uM.
Data set [5] deals with Sodium-dependent noradrenaline transporter (Homo sapiens) (UniProt P23975). The data set is described as follows: Displacement of [3H]Nisoxetine from NET at 10 uM.
Chain of Sodium-dependent noradrenaline transporter (Homo sapiens) (P23975 whole entry): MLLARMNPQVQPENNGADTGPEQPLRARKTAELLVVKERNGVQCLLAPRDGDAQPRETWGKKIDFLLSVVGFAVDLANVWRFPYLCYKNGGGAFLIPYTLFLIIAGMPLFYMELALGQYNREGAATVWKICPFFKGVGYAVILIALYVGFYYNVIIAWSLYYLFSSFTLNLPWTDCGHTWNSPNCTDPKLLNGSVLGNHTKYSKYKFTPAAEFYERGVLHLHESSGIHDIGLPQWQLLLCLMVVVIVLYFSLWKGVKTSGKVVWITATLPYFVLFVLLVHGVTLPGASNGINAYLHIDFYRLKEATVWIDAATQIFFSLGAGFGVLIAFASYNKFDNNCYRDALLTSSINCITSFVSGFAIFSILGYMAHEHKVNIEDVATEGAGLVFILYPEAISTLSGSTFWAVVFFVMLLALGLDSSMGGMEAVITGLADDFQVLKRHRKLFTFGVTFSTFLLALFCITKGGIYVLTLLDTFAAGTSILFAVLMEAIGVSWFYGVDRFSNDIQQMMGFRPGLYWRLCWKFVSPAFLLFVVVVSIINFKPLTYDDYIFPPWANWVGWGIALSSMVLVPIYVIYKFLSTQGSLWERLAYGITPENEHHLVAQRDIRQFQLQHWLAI
In data set [6] the target is Neuronal acetylcholine receptor; alpha4/beta4 (Rattus norvegicus, UniProt P09483+P12392). The data set is described as follows: Displacement of [3H] epibatidine from rat alpha4beta4 nAChR by beta scintillation counting. The data set is classed as protein-complex assay.
Chain of Neuronal acetylcholine receptor; alpha4/beta4 (P09483 whole entry): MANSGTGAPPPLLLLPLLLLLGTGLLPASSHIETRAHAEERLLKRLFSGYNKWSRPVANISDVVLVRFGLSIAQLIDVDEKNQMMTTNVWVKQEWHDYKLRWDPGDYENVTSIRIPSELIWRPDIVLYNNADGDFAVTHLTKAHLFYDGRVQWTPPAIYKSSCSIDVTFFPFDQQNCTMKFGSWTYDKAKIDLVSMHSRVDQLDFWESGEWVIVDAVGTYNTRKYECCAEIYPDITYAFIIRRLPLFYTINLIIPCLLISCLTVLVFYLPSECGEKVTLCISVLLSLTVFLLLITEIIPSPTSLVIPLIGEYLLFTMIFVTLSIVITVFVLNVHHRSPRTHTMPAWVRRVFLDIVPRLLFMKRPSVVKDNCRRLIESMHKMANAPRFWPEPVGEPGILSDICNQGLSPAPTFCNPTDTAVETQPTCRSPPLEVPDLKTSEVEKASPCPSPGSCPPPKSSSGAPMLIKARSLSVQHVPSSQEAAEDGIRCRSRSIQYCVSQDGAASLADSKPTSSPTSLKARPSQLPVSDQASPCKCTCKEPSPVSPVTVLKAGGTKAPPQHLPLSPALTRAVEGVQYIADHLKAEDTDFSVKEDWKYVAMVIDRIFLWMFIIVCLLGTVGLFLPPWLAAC
Chain of Neuronal acetylcholine receptor; alpha4/beta4 (P12392 whole entry): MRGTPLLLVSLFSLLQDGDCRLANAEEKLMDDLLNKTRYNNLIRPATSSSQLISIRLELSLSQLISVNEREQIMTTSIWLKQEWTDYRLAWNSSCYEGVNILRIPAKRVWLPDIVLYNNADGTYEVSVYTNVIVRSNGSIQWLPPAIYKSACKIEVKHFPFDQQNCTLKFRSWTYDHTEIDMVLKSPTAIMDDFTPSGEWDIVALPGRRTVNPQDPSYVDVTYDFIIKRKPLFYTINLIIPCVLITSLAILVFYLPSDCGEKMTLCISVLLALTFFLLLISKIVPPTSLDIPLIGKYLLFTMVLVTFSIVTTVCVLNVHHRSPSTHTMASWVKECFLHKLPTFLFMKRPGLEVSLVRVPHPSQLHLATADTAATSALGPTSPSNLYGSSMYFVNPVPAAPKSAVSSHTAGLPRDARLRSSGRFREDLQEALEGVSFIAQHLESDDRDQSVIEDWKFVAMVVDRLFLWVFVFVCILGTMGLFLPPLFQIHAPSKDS
The subject of data set [7] is Mus musculus. As to the kind of experiment: Antidepressant activity in BALB/cJ mouse assessed as decrease in immobility at 3 mg/kg, po administered 30 mins prior to testing measured for 6 mins by forced swim test. The data set is classed as functional, organism-based. More on the design: dose 3 mg/kg. A digest of the protocol:
(§2)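 Male BALB/cJ mice, 8−10 weeks old, housed four per cage on a 12 h light−dark cycle. Drug in injectable water was given by oral gavage (10 mL/kg). After 30 min, each mouse was placed in a glass cylinder with 12 cm of ~23 °C water, and floating immobility was timed over a 6 min trial. Analysis was by ANOVA with Fisher's PLSD post hoc test.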

Another data set concerns Brain. As to the kind of experiment: Half life in CD1 mouse brain at 5 mg/kg, po. The format is ADME, organism-based. Further details: dose 5 mg/kg, route oral. As to conditions: in vivo. A digest of the protocol:
as §1

The nature of data set [8]: Cmax in CD1 mouse brain at 5 mg/kg, po at 30 mins. More on the design: dose 5 mg/kg, route oral. The data set is classed as ADME, organism-based. A digest of the protocol: (§3)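 Male CD-1 mice received a single oral gavage dose of 5 mg/kg. Drug levels were measured in brain and plasma over time; Cmax and Tmax were taken from the concentration−time profiles.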
The subject of data set [9] is Plasma. The data set is described as follows: Cmax in CD1 mouse plasma at 5 mg/kg, po at 10 mins. The format is ADME, organism-based. Further details: dose 5 mg/kg, route oral. As to conditions: in vivo. A digest of the protocol: as §3
In data set [10] the test system is Plasma. As to the kind of experiment: Tmax in CD1 mouse plasma at 5 mg/kg, po. As to conditions: in vivo. The format is ADME, organism-based. Further details: dose 5 mg/kg, route oral. A digest of the protocol:
as §1

A further data set concerns Nucleic Acid. As to the kind of experiment: Ratio of drug level in brain to plasma in CD1 mouse at 5 mg/kg, po. The data set is classed as ADME, organism-based. Further details: dose 5 mg/kg, route oral. In a few lines:
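Male CD-1 mice, single 5 mg/kg oral gavage dose; brain-to-plasma ratio calculated as Cmax-brain/Cmax-plasma.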

The subject of data set [11] is Plasma. The data set is described as follows: Plasma protein binding in human at 10 uM. The data set is classed as ADME, cell-free. In a few lines: (§4)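 Binding measured at 10 μM in human plasma and CD-1 mouse plasma; reported as mean percent bound.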
The test system of data set [12] is Mus musculus. The data set is described as follows: Antidepressant activity in BALB/cJ mouse assessed as decrease in immobility at 10 mg/kg, po administered 30 mins prior to testing measured for 6 mins by forced swim test. More on the design: dose 10 mg/kg. The data set is classed as functional, organism-based. A digest of the protocol:
as §2

Data set [13] has as its target Histamine H4 receptor (Homo sapiens) (UniProt Q9H3N8). The data set is described as follows: Displacement of [3H]Histamine from H4 histamine receptor at 10 uM.
Data set [14] concerns the target Muscarinic acetylcholine receptor M1 (Homo sapiens) (UniProt P11229). As to the kind of experiment: Displacement of [3H]QNB from M1 receptor at 10 uM.
Data set [15] relates to Plasma. As to the kind of experiment: Plasma protein binding in CD1 mouse at 10 uM. The format is ADME, cell-free. A digest of the protocol: as §4
Data set [16] concerns the target Histamine H3 receptor (Homo sapiens) (UniProt Q9Y5N1). The data set is described as follows: Displacement of [3H]alpha-methylhistamine from H3 histamine receptor at 10 uM.

Chain of Cannabinoid receptor 1 (Homo sapiens) (P21554 whole entry): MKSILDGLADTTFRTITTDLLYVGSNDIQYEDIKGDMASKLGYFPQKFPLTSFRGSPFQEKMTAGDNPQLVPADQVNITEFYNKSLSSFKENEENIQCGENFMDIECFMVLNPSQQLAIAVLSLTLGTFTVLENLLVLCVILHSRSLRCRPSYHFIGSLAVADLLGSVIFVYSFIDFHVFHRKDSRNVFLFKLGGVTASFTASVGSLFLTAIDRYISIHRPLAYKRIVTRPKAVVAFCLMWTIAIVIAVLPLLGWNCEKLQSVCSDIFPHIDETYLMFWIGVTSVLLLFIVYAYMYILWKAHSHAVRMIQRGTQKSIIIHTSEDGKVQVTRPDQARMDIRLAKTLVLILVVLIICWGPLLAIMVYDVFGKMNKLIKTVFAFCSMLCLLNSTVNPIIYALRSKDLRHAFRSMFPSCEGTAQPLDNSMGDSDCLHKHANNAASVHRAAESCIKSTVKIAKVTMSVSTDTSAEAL
Chain of Alpha-1D adrenergic receptor (Homo sapiens) (P25100 whole entry): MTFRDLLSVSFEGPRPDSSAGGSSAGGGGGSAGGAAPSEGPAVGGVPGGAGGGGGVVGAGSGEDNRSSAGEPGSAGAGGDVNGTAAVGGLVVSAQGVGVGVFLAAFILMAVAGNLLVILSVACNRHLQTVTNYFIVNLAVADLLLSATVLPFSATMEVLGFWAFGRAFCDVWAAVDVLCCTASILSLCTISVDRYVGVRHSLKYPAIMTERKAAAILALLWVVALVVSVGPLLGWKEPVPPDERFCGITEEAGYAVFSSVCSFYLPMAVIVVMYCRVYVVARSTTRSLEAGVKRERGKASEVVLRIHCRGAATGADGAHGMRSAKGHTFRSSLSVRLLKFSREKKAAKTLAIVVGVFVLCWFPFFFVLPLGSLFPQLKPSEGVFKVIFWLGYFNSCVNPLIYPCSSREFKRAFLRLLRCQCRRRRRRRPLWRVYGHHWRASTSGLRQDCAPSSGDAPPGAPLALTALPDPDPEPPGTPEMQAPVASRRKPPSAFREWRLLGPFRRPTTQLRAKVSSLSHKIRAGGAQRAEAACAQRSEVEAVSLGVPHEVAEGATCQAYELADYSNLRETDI
Chain of Histamine H3 receptor (Homo sapiens) (Q9Y5N1 whole entry): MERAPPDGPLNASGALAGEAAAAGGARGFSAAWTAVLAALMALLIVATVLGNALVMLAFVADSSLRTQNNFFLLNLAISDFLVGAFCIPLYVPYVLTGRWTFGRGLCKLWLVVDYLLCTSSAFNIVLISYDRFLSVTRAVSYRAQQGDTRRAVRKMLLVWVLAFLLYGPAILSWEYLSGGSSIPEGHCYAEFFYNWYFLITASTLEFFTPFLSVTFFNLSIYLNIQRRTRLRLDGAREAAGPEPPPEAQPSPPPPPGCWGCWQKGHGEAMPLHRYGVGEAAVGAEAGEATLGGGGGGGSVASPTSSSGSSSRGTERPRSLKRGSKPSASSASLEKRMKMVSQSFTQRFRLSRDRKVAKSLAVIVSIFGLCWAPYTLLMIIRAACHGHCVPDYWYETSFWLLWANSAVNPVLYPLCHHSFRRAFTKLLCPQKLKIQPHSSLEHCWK
Chain of Muscarinic acetylcholine receptor M1 (Homo sapiens) (P11229 whole entry): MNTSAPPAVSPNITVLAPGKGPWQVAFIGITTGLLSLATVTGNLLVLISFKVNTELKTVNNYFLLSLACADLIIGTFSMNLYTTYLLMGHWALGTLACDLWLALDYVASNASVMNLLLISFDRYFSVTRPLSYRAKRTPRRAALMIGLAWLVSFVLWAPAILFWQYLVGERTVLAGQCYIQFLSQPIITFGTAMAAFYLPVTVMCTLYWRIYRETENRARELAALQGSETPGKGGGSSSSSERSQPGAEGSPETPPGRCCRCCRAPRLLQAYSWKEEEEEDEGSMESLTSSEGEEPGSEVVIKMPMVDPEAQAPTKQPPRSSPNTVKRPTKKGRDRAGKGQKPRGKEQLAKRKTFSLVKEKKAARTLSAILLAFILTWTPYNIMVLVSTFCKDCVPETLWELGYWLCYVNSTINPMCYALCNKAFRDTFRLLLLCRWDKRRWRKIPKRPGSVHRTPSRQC
Chain of Histamine H4 receptor (Homo sapiens) (Q9H3N8 whole entry): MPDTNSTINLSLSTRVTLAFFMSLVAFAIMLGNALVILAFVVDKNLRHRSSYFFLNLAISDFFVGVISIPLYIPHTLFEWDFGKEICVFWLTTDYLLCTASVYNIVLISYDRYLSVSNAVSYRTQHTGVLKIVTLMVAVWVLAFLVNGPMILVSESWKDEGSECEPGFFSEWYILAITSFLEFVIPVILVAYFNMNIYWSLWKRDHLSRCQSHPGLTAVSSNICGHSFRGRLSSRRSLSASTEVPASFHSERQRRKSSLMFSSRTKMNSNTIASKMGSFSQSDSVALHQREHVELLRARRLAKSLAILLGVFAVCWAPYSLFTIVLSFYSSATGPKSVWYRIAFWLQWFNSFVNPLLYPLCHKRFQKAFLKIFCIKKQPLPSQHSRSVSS

On to `COCC[C@H]1C[C@@H]1c1cncc(OC[C@@H]2CCN2)c1`, for which the inhibition in data set [1] is 3.4%; in data set [3] it was -5.9%; in data set [4], -2%; in [5] it was -0.2%. Also, the t1/2 worked out at 2.4 h with Plasma [2] and 2.5 h in the data set on Brain. In addition, affinity in [6] was put at a Ki of 0.0502 µM. The result in the data set on Mus musculus [7] was Active. The Cmax in data set [8] is 133 ng/mL; in the data set on Plasma [9], 359 ng/mL. In addition, the Tmax in the data set on Plasma [10] was found to be 0.167 h. Also, the BPR in the data set with Nucleic Acid worked out at 0.37.

Take `CNC(=O)OCC[C@H]1C[C@@H]1c1cncc(OC[C@@H]2CCN2)c1`: the inhibition in data set [1] was -2.7%; in data set [5] it was 69.6%; in data set [13], -8%; in data set [14], 12.9%; in data set [16], 5.7%. The affinity in data set [6] corresponds to a Ki of 0.441 µM. Besides, the PPB stood at 8.4% in the data set on Plasma [11] and 23.8% in the data set with Plasma [15]. Moreover, the outcome with Mus musculus [12] was Active.

In the case of `OCC[C@H]1C[C@@H]1c1cncc(OC[C@@H]2CCN2)c1`, the figures for the inhibition in data set [3] and in [4] were 4.7% and -3.4%, respectively. Further, the outcome in the data set on Mus musculus [7] was Active.
